The subject of data set [1] is Kidney. The experiment in a line: Drug uptake in ddY mouse kidney at 370 kBq/100 ul, iv at 2 mins by gamma-counting analysis. The class given is ADME, organism-based. The note with it: in vivo. Put shortly:
(§1)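 Normal male ddY mice (5 weeks, 20−22 g, n = 5) received 370 kBq of tracer in 100 μL saline with 5% EtOH via tail vein. Mice were sacrificed at set times after injection, and organs were excised, weighed and γ-counted against diluted injectate aliquots. Values are %ID per gram, except stomach and intestine as %ID per organ, given as mean ± SD of 5 mice.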

A further data set relates to Lung. The experiment in a line: Drug uptake in ddY mouse lung at 370 kBq/100 ul, iv at 30 mins by gamma-counting analysis. The format is ADME, organism-based. Conditions: in vivo, 0.5 h; call rule not given here. Put shortly: as §1
Another data set has as its system Spleen. The experiment in a line: Drug uptake in ddY mouse spleen at 370 kBq/100 ul, iv at 60 mins by gamma-counting analysis. The class given is ADME, organism-based. Conditions: in vivo, 1 h. In outline:
as §1

Data set [2] in a line: Displacement of [125I]IMPY from amyloid beta (1 to 42) fibrils after 2 hrs by gamma-counting analysis. Put shortly: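 Competition binding with aggregated Aβ1-42 fibrils (60 nM final) and [125I]IMPY. Inhibitors were tested at 10⁻⁵–10⁻¹⁰ M (in ethanol) in 0.2 M PBS, pH 7.4, 1 mL, for 2 h at 37 °C with shaking. Nonspecific binding was defined with 1 μM IMPY. Bound ligand was collected by GF/B filtration and γ-counted. Ki was derived from IC50 via Cheng–Prusoff.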

A further data set concerns Heart. Kind of data set: Drug uptake in ddY mouse heart at 370 kBq/100 ul, iv at 10 mins by gamma-counting analysis. The format is ADME, organism-based. Conditions: in vivo. In outline: as §1
In data set [3] the test system is Blood. Kind of data set: Drug uptake in ddY mouse blood at 370 kBq/100 ul, iv at 60 mins by gamma-counting analysis. The format is ADME, organism-based. The note with it: in vivo, 1 h. In outline:
as §1

Data set [4] deals with Blood. The experiment in a line: Drug uptake in ddY mouse blood at 370 kBq/100 ul, iv at 10 mins by gamma-counting analysis. Conditions: in vivo. The format is ADME, organism-based. In outline: as §1
Data set [5] deals with Brain. The experiment in a line: Drug uptake in wild type C57BL6 mouse brain at 370 kBq/100 ul after 1 hr by thioflavinS-staining method. The format is ADME, tissue-based. Put shortly: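 Paraffin sections of brain were used: C57BL6 mice (wild-type, 12 months), human AD (person) and normal human. Sections were deparaffinized through xylene and graded ethanol, then equilibrated 30 min in PBS (0.2 M, pH 7.4). Incubated 1 h at room temperature with tracer, 370 kBq/100 μL, washed 1 min in 50% ethanol and rinsed with water. Imaging plate exposed overnight. Plaques confirmed by thioflavin-S or anti-Aβ1-42 monoclonal immunostaining.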

The test system of data set [6] is Brain. The experiment in a line: Drug uptake in transgenic C57BL6 mouse brain expressing APP Swedish mutant at 40.7 MBq, iv at 2 mins by microPET imaging. The class given is ADME, organism-based. Conditions: in vivo.
Data set [7] has as its system Brain. The experiment in a line: Ratio of drug uptake in brain at 2 mins to drug uptake in 20 mins in wild type C57BL6 mouse. The class given is ADME, tissue-based. Conditions: in vivo.
The subject of data set [8] is Brain. The experiment in a line: Ratio of drug uptake in brain at 2 mins to drug uptake in 20 mins in transgenic C57BL6 mouse expressing APP Swedish mutant. The format is ADME, tissue-based. The note with it: in vivo.
Another data set relates to Hippocampus. Kind of data set: Drug uptake in transgenic C57BL6 mouse hippocampus expressing APP Swedish mutant at 40.7 MBq, iv at 60 mins by microPET imaging. The class given is ADME, organism-based. The note with it: in vivo, 1 h.
Another data set has as its system Cortex. Kind of data set: Drug uptake in transgenic C57BL6 mouse cortex expressing APP Swedish mutant at 40.7 MBq, iv at 60 mins by microPET imaging. The class given is ADME, organism-based. Conditions: in vivo, 1 h.
Data set [9] relates to Brain. Kind of data set: Drug uptake in wild type C57BL6 mouse brain at 40.7 MBq, iv up to 60 mins by microPET imaging. The class given is ADME, organism-based. The note with it: in vivo, 1 h.
Data set [10] relates to Brain. The experiment in a line: Drug uptake in wild type C57BL6 mouse brain at 40.7 MBq, iv at 2 mins by microPET imaging. The format is ADME, organism-based. Conditions: in vivo.
The nature of data set [11]: n-Octanol-PBS buffer partition coefficient, log D of the compound at 370 kBq after 3 mins at pH 7.4. The class given is physicochemical. In outline:
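For log D, tubes containing n-octanol and PBS were vortexed 3 min at room temperature and centrifuged 5 min at 3000 rpm. Weighed samples of the octanol (100 μL) and buffer (500 μL) layers were counted. Log D is the log of the ratio of counts per gram, octanol to PBS.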

The next data set relates to Intestine. Kind of data set: Drug uptake in ddY mouse intestine at 370 kBq/100 ul, iv at 30 mins by gamma-counting analysis. The class given is ADME, organism-based. The note with it: in vivo, 0.5 h. Put shortly: as §1
A further data set has as its system Stomach. The experiment in a line: Drug uptake in ddY mouse stomach assessed per organ at 370 kBq/100 ul, iv at 2 mins by gamma-counting analysis. Conditions: in vivo. The format is ADME, organism-based. In outline: as §1
Data set [12] deals with Kidney. Kind of data set: Drug uptake in ddY mouse kidney at 370 kBq/100 ul, iv at 60 mins by gamma-counting analysis. The format is ADME, organism-based. The note with it: in vivo, 1 h. Put shortly:
as §1

Data on two compounds can be found in ChEMBL document CHEMBL2176925, “Novel ¹⁸F-labeled benzoxazole derivatives as potential positron emission tomography probes for imaging of cerebral β-amyloid plaques in Alzheimer's disease” (J Med Chem, 2012).

For the compound `CNc1ccc(-c2nc3cc(OCCOCCOCC[18F])ccc3o2)cc1`, the Drug uptake in the data set with Kidney [1] is recorded as 12.88 % ID/g; in the data set with Lung, 5.3 % ID/g; in the data set with Spleen it was 3.42 % ID/g; in the data set on Heart, 4.78 % ID/g; in the data set with Blood [3] it was 4.87 % ID/g; in the data set with Blood [4], 3.46 % ID/g. Moreover, the Drug uptake entry in the data set with Brain [5] is “Not Active”; in the data set with Brain [6], “Active”; in the data set with Hippocampus it was “Active”; in the data set on Cortex it was “Active”; with Brain [9] it was “Not Active”; in the data set with Brain [10] it was “Active”. For the same compound, the Drug uptake with Intestine is 23.92 % ID/g; in the data set on Stomach, 1.59 %ID; in the data set with Kidney [12] it was 5.4 % ID/g. Further, the Ki in data set [2] worked out at 9.3 nM. Besides, the Ratio in the data set on Brain [7] stood at 1.77; in the data set on Brain [8], 1.21. In [11], this compound gave a log distribution coefficient (logD) at 0.05 h of 3.09.
`CN(C)c1ccc(-c2nc3cc(OCCOCCOCC[18F])ccc3o2)cc1`: the Drug uptake with Kidney [1] was 8.71 % ID/g; in the data set with Lung, 3.28 % ID/g; in the data set on Spleen, 2.25 % ID/g; in the data set on Heart, 3.52 % ID/g; in the data set with Blood [3], 3.33 % ID/g; with Blood [4], 2.26 % ID/g. For the same compound, the Drug uptake result is “Not Active” in the data set with Brain [5], 22.59 % ID/g in the data set with Intestine, 1.1 %ID in the data set on Stomach and 3.68 % ID/g in the data set on Kidney [12]. The same compound came in with a Ki in data set [2] of 3.9 nM. Further, in data set [11], the logD at 0.05 h was determined as 3.45.
